# Data as given in ChEMBL document CHEMBL1144108, “Annocherin and (2,4)-cis- and trans-annocherinones, monotetrahydrofuran Annonaceous acetogenins with a C-7 carbonyl group from Annona cherimolia seeds” (J Nat Prod, 1999).
# How the values were obtained:
# PC-3 = experiment: Cytotoxicity against human PC-3 cells after 7 days by MTT assay; assay type: functional; details: PC-3, 168 h, read-out: ED50 (the source's name)
# How it was run: (§1)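 Seven-day in vitro MTT cytotoxicity assay run at the Purdue Cancer Center Cell Culture Laboratory to standard protocols. Lines: A-549 lung carcinoma, MCF-7 breast carcinoma, HT-29 colon adenocarcinoma, A-498 kidney carcinoma, PC-3 prostate adenocarcinoma, MIA PaCa-2 pancreatic carcinoma. Adriamycin served as positive control.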
# MIA PaCa-2 [1] = experiment: Selectivity for human A498 cells over human MIA PaCa2 cells; assay type: functional
# A549 = experiment: Cytotoxicity against human A549 cells after 7 days by MTT assay; assay type: functional; details: A549, 168 h, read-out: ED50 (the source's name); how it was run: as §1
# [2] = Toxicity to brine shrimp larvae; assay type: organism-based; details: artemia salina, in vivo
# HT-29 = experiment: Cytotoxicity against human HT-29 cells after 7 days by MTT assay; assay type: functional; details: HT-29, 168 h, read-out: ED50 (the source's name); how it was run: as §1
# MCF7 = experiment: Cytotoxicity against human MCF7 cells after 7 days by MTT assay; assay type: functional; details: MCF7, 168 h, read-out: ED50 (the source's name); how it was run: as §1
# A498 [3] = experiment: Selectivity for human A498 cells over human HT29 cells; assay type: functional
# MIA PaCa-2 [4] = experiment: Cytotoxicity against human MIA PaCa2 cells after 7 days by MTT assay; assay type: functional; details: MIA PaCa-2, 168 h, read-out: ED50 (the source's name); how it was run: as §1
# A498 [5] = experiment: Cytotoxicity against human A-498 cells after 7 days by MTT assay; assay type: functional; details: A498, 168 h, read-out: ED50 (the source's name); how it was run: as §1
SMILES,EC50 (PC-3) [µg/mL],Selectivity ratio (MIA PaCa-2 [1]),EC50 (A549) [µg/mL],LC50 [2] [µg/mL],EC50 (HT-29) [µg/mL],EC50 (MCF7) [µg/mL],Selectivity ratio (A498 [3]),EC50 (MIA PaCa-2 [4]) [µg/mL],EC50 (A498 [5]) [µg/mL]
CCCCCCCCCCCC[C@H](O)[C@@H]1CC[C@@H]([C@@H](O)CCCCCCCC(=O)CC[C@@H](O)CC2=C[C@H](C)OC2=O)O1 [ANNOCHERIN],0.862,131,1.67,0.137,3.54,0.308,161,2.88,0.022
CCCCCCCCCCCC[C@H](O)[C@@H]1CC[C@@H]([C@@H](O)CCCCCCCC(O)CC[C@@H](O)CC2=C[C@H](C)OC2=O)O1 (some centres undefined),1.32,1000,1.63,0.0125,0.001,0.011,1000,0.001,2.96
COc1cccc2c1C(=O)c1c(O)c3c(c(O)c1C2=O)C[C@@](O)(C(=O)CO)C[C@@H]3O[C@H]1C[C@H](N)[C@H](O)[C@H](C)O1 [DOXORUBICIN],0.0499,,0.0043,,0.0168,0.129,,0.00101,0.0156
